Test results published in ChEMBL document CHEMBL5356951, “Semisynthetic polymyxins with potent antibacterial activity and reduced kidney cell toxicity” (RSC Med Chem, 2023).
Values after ≈ are worked out from the molar mass of the structure shown.

Columns and labels:
Format in all cases: functional
Escherichia coli [1] = assay: Antibacterial activity against Escherichia coli ATCC 25922 assessed as bacterial growth inhibition by broth microdilution assay
Procedure, shortened: (§1)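 Broth microdilution. Bacteria from glycerol stocks were grown overnight on blood agar at 37 °C, then colonies were suspended in TSB and grown to OD600 0.5. Compounds were dissolved in DMSO at 6.4 mg mL−1 (stock) and serially diluted in CAMHB (Mg2+ 12.5, Ca2+ 20 μg mL−1) in polypropylene plates. Inoculum was 10^6 CFU mL−1 final, incubated at 37 °C. MIC = lowest concentration without visible growth; values consistent across at least triplicate experiments.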

Escherichia coli [2] = assay: Antibacterial activity against Escherichia coli 1313 assessed as bacterial growth inhibition by broth microdilution assay; procedure, shortened: as §1
Escherichia coli [3] = assay: Antibacterial activity against multidrug-resistant Escherichia coli NCTC 13846 assessed as bacterial growth inhibition by broth microdilution assay
Procedure, shortened: (§2)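 Broth microdilution MIC. Strains grown overnight on blood agar at 37 °C, colonies suspended in TSB and grown to OD600 0.5. Compounds dissolved in DMSO (6.4 mg mL−1 stock), diluted serially in CAMHB (12.5 μg mL−1 Mg2+, 20 μg mL−1 Ca2+) on polypropylene plates. Final inoculum 10^6 CFU mL−1, 37 °C under gas-permeable membrane. MIC is the lowest concentration with no visible growth, consistent across at least triplicate experiments.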

Klebsiella pneumoniae [4] = assay: Antibacterial activity against Klebsiella pneumoniae ATCC 13883 assessed as bacterial growth inhibition by broth microdilution assay; procedure, shortened: as §1
Klebsiella pneumoniae [5] = assay: Antibacterial activity against Klebsiella pneumoniae JS-123 assessed as bacterial growth inhibition by broth microdilution assay; procedure, shortened: as §1
Klebsiella pneumoniae [6] = assay: Antibacterial activity against Klebsiella pneumoniae NCTC 13443 assessed as bacterial growth inhibition by broth microdilution assay; procedure, shortened: as §1
Acinetobacter baumannii [7] = assay: Antibacterial activity against Acinetobacter baumannii ATCC 19606 assessed as bacterial growth inhibition by broth microdilution assay; procedure, shortened: as §2
Acinetobacter baumannii [8] = assay: Antibacterial activity against Acinetobacter baumannii ATCC 17978 assessed as bacterial growth inhibition by broth microdilution assay; procedure, shortened: as §2
Acinetobacter baumannii [9] = assay: Antibacterial activity against multidrug-resistant Acinetobacter baumannii assessed as bacterial growth inhibition by broth microdilution assay; procedure, shortened: as §2
Acinetobacter baumannii [10] = assay: Antibacterial activity against Acinetobacter baumannii 2018-006 assessed as bacterial growth inhibition by broth microdilution assay; procedure, shortened: as §2
Pseudomonas aeruginosa [11] = assay: Antibacterial activity against Pseudomonas aeruginosa ATCC 27853 assessed as bacterial growth inhibition by broth microdilution assay; procedure, shortened: as §1
Pseudomonas aeruginosa [12] = assay: Antibacterial activity against Pseudomonas aeruginosa NRZ 08418 assessed as bacterial growth inhibition by broth microdilution assay; procedure, shortened: as §1
Pseudomonas aeruginosa [13] = assay: Antibacterial activity against Pseudomonas aeruginosa NRZ 03961 assessed as bacterial growth inhibition by broth microdilution assay; procedure, shortened: as §1

SMILES: CC(C)C[C@@H]1NC(=O)[C@@H](Cc2ccccc2)NC(=O)[C@H](CCN)NC(=O)[C@@H](NC(=O)CNC(=O)[C@@H](NC(=O)[C@H](N)CSSCc2cccc(Cl)c2)[C@@H](C)O)CCNC(=O)[C@H]([C@@H](C)O)NC(=O)[C@H](CCN)NC(=O)[C@H](CCN)NC1=O
- MIC (Escherichia coli [1]): 2 mg/L (≈ 1.7 µM)
- MIC (Escherichia coli [2]): 0.25 mg/L (≈ 0.212 µM)
- MIC (Escherichia coli [3]): 8 mg/L (≈ 6.78 µM)
- MIC (Klebsiella pneumoniae [4]): 1 mg/L (≈ 0.848 µM)
- MIC (Klebsiella pneumoniae [5]): 0.5 mg/L (≈ 0.424 µM)
- MIC (Klebsiella pneumoniae [6]): 0.5 mg/L (≈ 0.424 µM)
- MIC (Acinetobacter baumannii [7]): 1 mg/L (≈ 0.848 µM)
- MIC (Acinetobacter baumannii [8]): 1 mg/L (≈ 0.848 µM)
- MIC (Acinetobacter baumannii [9]): 1 mg/L (≈ 0.848 µM)
- MIC (Acinetobacter baumannii [10]): 1 mg/L (≈ 0.848 µM)
- MIC (Pseudomonas aeruginosa [11]): 4 mg/L (≈ 3.39 µM)
- MIC (Pseudomonas aeruginosa [12]): 4 mg/L (≈ 3.39 µM)
- MIC (Pseudomonas aeruginosa [13]): 4 mg/L (≈ 3.39 µM)

SMILES: CC(C)C[C@@H]1NC(=O)[C@@H](Cc2ccccc2)NC(=O)[C@H](CCN)NC(=O)[C@@H](NC(=O)[C@@H](CCN)NC(=O)[C@@H](NC(=O)[C@H](N)CSSCc2cccc(Cl)c2)[C@@H](C)O)CCNC(=O)[C@H]([C@@H](C)O)NC(=O)[C@H](CCN)NC(=O)[C@H](CCN)NC1=O
- MIC (Escherichia coli [1]): 2 mg/L (≈ 1.64 µM)
- MIC (Escherichia coli [2]): 0.5 mg/L (≈ 0.409 µM)
- MIC (Escherichia coli [3]): 4 mg/L (≈ 3.27 µM)
- MIC (Klebsiella pneumoniae [4]): 1 mg/L (≈ 0.818 µM)
- MIC (Klebsiella pneumoniae [5]): 0.5 mg/L (≈ 0.409 µM)
- MIC (Klebsiella pneumoniae [6]): 0.5 mg/L (≈ 0.409 µM)
- MIC (Acinetobacter baumannii [7]): 0.5 mg/L (≈ 0.409 µM)
- MIC (Acinetobacter baumannii [8]): 1 mg/L (≈ 0.818 µM)
- MIC (Acinetobacter baumannii [9]): 1 mg/L (≈ 0.818 µM)
- MIC (Acinetobacter baumannii [10]): 0.5 mg/L (≈ 0.409 µM)
- MIC (Pseudomonas aeruginosa [11]): 2 mg/L (≈ 1.64 µM)
- MIC (Pseudomonas aeruginosa [12]): 2 mg/L (≈ 1.64 µM)
- MIC (Pseudomonas aeruginosa [13]): 2 mg/L (≈ 1.64 µM)

SMILES: CC(C)C[C@@H]1NC(=O)[C@@H](Cc2ccccc2)NC(=O)[C@H](CCN)NC(=O)[C@@H](NC(=O)CNC(=O)[C@@H](NC(=O)[C@H](N)CSSCCC2CCCCC2)[C@@H](C)O)CCNC(=O)[C@H]([C@@H](C)O)NC(=O)[C@H](CCN)NC(=O)[C@H](CCN)NC1=O
- MIC (Escherichia coli [1]): 2 mg/L (≈ 1.72 µM)
- MIC (Escherichia coli [2]): 0.5 mg/L (≈ 0.429 µM)
- MIC (Escherichia coli [3]): 8 mg/L (≈ 6.86 µM)
- MIC (Klebsiella pneumoniae [4]): 1 mg/L (≈ 0.858 µM)
- MIC (Klebsiella pneumoniae [5]): 0.5 mg/L (≈ 0.429 µM)
- MIC (Klebsiella pneumoniae [6]): 1 mg/L (≈ 0.858 µM)
- MIC (Acinetobacter baumannii [7]): 0.5 mg/L (≈ 0.429 µM)
- MIC (Acinetobacter baumannii [8]): 0.5 mg/L (≈ 0.429 µM)
- MIC (Acinetobacter baumannii [9]): 1 mg/L (≈ 0.858 µM)
- MIC (Acinetobacter baumannii [10]): 0.5 mg/L (≈ 0.429 µM)
- MIC (Pseudomonas aeruginosa [11]): 2 mg/L (≈ 1.72 µM)
- MIC (Pseudomonas aeruginosa [12]): 2 mg/L (≈ 1.72 µM)
- MIC (Pseudomonas aeruginosa [13]): 4 mg/L (≈ 3.43 µM)

SMILES: CC(C)CCSSC[C@@H](N)C(=O)N[C@H](C(=O)N[C@H](CO)C(=O)N[C@H]1CCNC(=O)[C@H]([C@@H](C)O)NC(=O)[C@H](CCN)NC(=O)[C@H](CCN)NC(=O)[C@H](CC(C)C)NC(=O)[C@@H](Cc2ccccc2)NC(=O)[C@H](CCN)NC1=O)[C@@H](C)O
- MIC (Escherichia coli [1]): 2 mg/L (≈ 1.73 µM)
- MIC (Escherichia coli [2]): 0.5 mg/L (≈ 0.433 µM)
- MIC (Escherichia coli [3]): 16 mg/L (≈ 13.8 µM)
- MIC (Klebsiella pneumoniae [4]): 0.5 mg/L (≈ 0.433 µM)
- MIC (Klebsiella pneumoniae [5]): 0.5 mg/L (≈ 0.433 µM)
- MIC (Klebsiella pneumoniae [6]): 1 mg/L (≈ 0.865 µM)
- MIC (Acinetobacter baumannii [7]): 0.25 mg/L (≈ 0.216 µM)
- MIC (Acinetobacter baumannii [8]): 0.25 mg/L (≈ 0.216 µM)
- MIC (Acinetobacter baumannii [9]): 0.5 mg/L (≈ 0.433 µM)
- MIC (Acinetobacter baumannii [10]): 0.5 mg/L (≈ 0.433 µM)
- MIC (Pseudomonas aeruginosa [11]): 4 mg/L (≈ 3.46 µM)
- MIC (Pseudomonas aeruginosa [12]): 8 mg/L (≈ 6.92 µM)
- MIC (Pseudomonas aeruginosa [13]): 8 mg/L (≈ 6.92 µM)

SMILES: CC(C)C[C@@H]1NC(=O)[C@@H](Cc2ccccc2)NC(=O)[C@H](CCN)NC(=O)[C@@H](NC(=O)[C@@H](CN)NC(=O)[C@@H](NC(=O)[C@H](N)CSSCCC2CCCCC2)[C@@H](C)O)CCNC(=O)[C@H]([C@@H](C)O)NC(=O)[C@H](CCN)NC(=O)[C@H](CCN)NC1=O
- MIC (Escherichia coli [1]): 2 mg/L (≈ 1.67 µM)
- MIC (Escherichia coli [2]): 0.5 mg/L (≈ 0.419 µM)
- MIC (Escherichia coli [3]): 4 mg/L (≈ 3.35 µM)
- MIC (Klebsiella pneumoniae [4]): 1 mg/L (≈ 0.837 µM)
- MIC (Klebsiella pneumoniae [5]): 1 mg/L (≈ 0.837 µM)
- MIC (Klebsiella pneumoniae [6]): 1 mg/L (≈ 0.837 µM)
- MIC (Acinetobacter baumannii [7]): 0.5 mg/L (≈ 0.419 µM)
- MIC (Acinetobacter baumannii [8]): 1 mg/L (≈ 0.837 µM)
- MIC (Acinetobacter baumannii [9]): 1 mg/L (≈ 0.837 µM)
- MIC (Acinetobacter baumannii [10]): 0.5 mg/L (≈ 0.419 µM)
- MIC (Pseudomonas aeruginosa [11]): 2 mg/L (≈ 1.67 µM)
- MIC (Pseudomonas aeruginosa [12]): 2 mg/L (≈ 1.67 µM)
- MIC (Pseudomonas aeruginosa [13]): 2 mg/L (≈ 1.67 µM)

SMILES: CC(C)C[C@@H]1NC(=O)[C@@H](Cc2ccccc2)NC(=O)[C@H](CCN)NC(=O)[C@@H](NC(=O)[C@H](CN)NC(=O)[C@@H](NC(=O)[C@H](N)CSSCCC2CCCCC2)[C@@H](C)O)CCNC(=O)[C@H]([C@@H](C)O)NC(=O)[C@H](CCN)NC(=O)[C@H](CCN)NC1=O
- MIC (Escherichia coli [1]): 1 mg/L (≈ 0.837 µM)
- MIC (Escherichia coli [2]): 0.5 mg/L (≈ 0.419 µM)
- MIC (Escherichia coli [3]): 2 mg/L (≈ 1.67 µM)
- MIC (Klebsiella pneumoniae [4]): 1 mg/L (≈ 0.837 µM)
- MIC (Klebsiella pneumoniae [5]): 0.5 mg/L (≈ 0.419 µM)
- MIC (Klebsiella pneumoniae [6]): 1 mg/L (≈ 0.837 µM)
- MIC (Acinetobacter baumannii [7]): 0.5 mg/L (≈ 0.419 µM)
- MIC (Acinetobacter baumannii [8]): 1 mg/L (≈ 0.837 µM)
- MIC (Acinetobacter baumannii [9]): 1 mg/L (≈ 0.837 µM)
- MIC (Acinetobacter baumannii [10]): 0.5 mg/L (≈ 0.419 µM)
- MIC (Pseudomonas aeruginosa [11]): 2 mg/L (≈ 1.67 µM)
- MIC (Pseudomonas aeruginosa [12]): 2 mg/L (≈ 1.67 µM)
- MIC (Pseudomonas aeruginosa [13]): 2 mg/L (≈ 1.67 µM)
